For one assay, the system named is CaM (Calmodulin-agarose). The assay can be described thus: CaM-agarose pulldown of TRPA1 constructs. Type of assay: binding. The procedure, abridged:
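HEK293T cells were transfected with tagged TRPA1 constructs and lysed after 16-24 h in Tris pH 8.0 buffer containing 5 mM DDM and 500 µM EGTA. Free Ca²⁺ was set with CaCl₂, calculated from EGTA constants. 100 µg lysate was incubated with CaM-agarose for 1 h at 4 °C, washed, then eluted with 5 mM EGTA. Detection was by anti-FLAG or anti-MBP immunoblot, with tubulin input control. Enrichment is relative to the maximum within each replicate.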

In the next assay the test system is TurboID-CaM C-lobe. As to the kind of experiment: Proximity biotinylation in HEK293T cells. Type of assay: cell-based, human. The following applies: 50 µM biotin 15 min, basal Ca2+; n=4. In a few lines:
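HEK293T cells co-expressed 3xFLAG-TurboID or 3xFLAG-TurboID-CaM C-lobe with 3xFLAG-hTRPA1 variants. About 48 h post-transfection, 50 uM biotin was added to the culture medium. After 15 min, cells were lysed and proteins captured on anti-FLAG resin (1 h, 4 °C), then eluted with 125 µg/ml 3xFLAG peptide. Biotinylated proteins were detected with HRP-streptavidin (1:50,000).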

Assay [1] concerns hTRPA1 expressed in Xenopus laevis oocytes. As to the kind of experiment: Two-electrode voltage clamp, Ca2+ potentiation and desensitization. Type of assay: cell-based, human. The conditions noted are these: for Slowing of desensitization versus WT hTRPA1, intracellular Ca2+ chelated: 500 µM EGTA-AM 20 min.
For assay [2] the test system is unchanged. The assay is classed as cell-based, human.

B1: WT C. elegans TRPA1: WT C. elegans TRPA1, MBP-tagged (protein)
chain: MSKKSLGLDVRLELEGLISNDDTIRSEKDGRQASIFRVAELDARTEADNLRSIIHQSAREGNVNALQEALLKAPLAVNAQDGDFMTPLHYAARYGNYDAVKLLLSKNALPNTKNREGDTPLHIASKYIYGYSDICSIIDEDQADSARKYNTATKKIINALVSENAEIDPVNKYQLTPLHYAAMKSNFSALHALIKLKADVDAEDDNKMTPLLLACVHGSQEIIQELIKANSNVTKRDQRLNTVFHIVALRGEPEYLEMMMDHDPVEAIKALNLFNNEKKTPLRMAVEGNHPETLKKILQMEKKNSCKWMDREKELIHFAAEKGFLEVLKALVEAGGNKNELNEVKAVPLHVAAQMNQLEVVSYLIEEEKDNIDVVDEQGLTPLMMAVTHDSKKCVEYLIAKKANLTITDKDERTPVFIGAKFNALSSVEYILDHLRKKNKETERSALKSPTRNTLRIVSEDVRRTMVNMVDRDQNTPMHIVASNGYLEMMQLLQKHGASITQVNEDEETALHRAAIGGQTGAVRQLLEWDIRLLLMKDEMGNSALHLAARSGHDATTKVLLDNGADKEAKNSYQKTPLQVAVDSGKLETCQRLVAKGAQIESSSDTKTVLHTAAFYGNESIVRYFIAEGVTIDRRDEEGKTAFDIACENDHKDVARAFLETDQWKNLMIPCDVIPLDKHRNPVNMKRRTPFRTLLTKFPELASFVMDNCIEKSKEETDSTQSVAYNFEFLDDTYMMRCVSDDGTGEQLIGCKSAYDEDFKLEKDAQSYASNYDRVYKYHPLKLMADAEKLHLLNHPLSKALLKYKWNRLGRPMYYFALFMYLVFIVSLTQYVRHTKAPYNVWNEESYYDSEYFDENETCPQINTTKPDVVWKIIIQTLAVCQILVECFQLFQRKFAYLVNWENWIDCFIYSTALITVYDFSECSATSGVRQNWQWILAALCIFFGWINLLFMIRKMPRFGIFVVMFVDIVKTFFRFFPVFVLFIIAFSSSFYVILQNRPEFSTIFMSPLKTTVMMIGEFEFTGIFHGDETTHAEKMFGPAHTAVACALFFFFCIIMTILLMNLLVGLAVDDIKGVQEKAELKRLAMQVDLVLQIEASLHFFIQRTKKYATCRYATFPYGKLHKTGFAGWWSNFRRRFGLSVSTDPEIDEMYEREAEFTSEMTQKLQNQAAKLKNIQENIDVMYEKQVRLEAIIAKLATGLNINIELEEKDN
With B1, the “CaM binding of TRPA1 species orthologues” value in the assay on CaM (Calmodulin-agarose) (MBP-tagged constructs, absence or presence of Ca2+, four independent experiments) is “failed to bind CaM”.

B2: W1103A hTRPA1: hTRPA1 with W1103 mutated to alanine (protein)
chain: MKRSLRKMWRPGEKKEPQGVVYEDVPDDTEDFKESLKVVFEGSAYGLQNFNKQKKLKRCDDMDTFFLHYAAAEGQIELMEKITRDSSLEVLHEMDDYGNTPLHCAVEKNQIESVKFLLSRGANPNLRNFNMMAPLHIAVQGMNNEVMKVLLEHRTIDVNLEGENGNTAVIIACTTNNSEALQILLKKGAKPCKSNKWGCFPIHQAAFSGSKECMEIILRFGEEHGYSRQLHINFMNNGKATPLHLAVQNGDLEMIKMCLDNGAQIDPVEKGRCTAIHFAATQGATEIVKLMISSYSGSVDIVNTTDGCHETMLHRASLFDHHELADYLISVGADINKIDSEGRSPLILATASASWNIVNLLLSKGAQVDIKDNFGRNFLHLTVQQPYGLKNLRPEFMQMQQIKELVMDEDNDGCTPLHYACRQGGPGSVNNLLGFNVSIHSKSKDKKSPLHFAASYGRINTCQRLLQDISDTRLLNEGDLHGMTPLHLAAKNGHDKVVQLLLKKGALFLSDHNGWTALHHASMGGYTQTMKVILDTNLKCTDRLDEDGNTALHFAAREGHAKAVALLLSHNADIVLNKQQASFLHLALHNKRKEVVLTIIRSKRWDECLKIFSHNSPGNKCPITEMIEYLPECMKVLLDFCMLHSTEDKSCRDYYIEYNFKYLQCPLEFTKKTPTQDVIYEPLTALNAMVQNNRIELLNHPVCKEYLLMKWLAYGFRAHMMNLGSYCLGLIPMTILVVNIKPGMAFNSTGIINETSDHSEILDTTNSYLIKTCMILVFLSSIFGYCKEAGQIFQQKRNYFMDISNVLEWIIYTTGIIFVLPLFVEIPAHLQWQCGAIAVYFYWMNFLLYLQRFENCGIFIVMLEVILKTLLRSTVVFIFLLLAFGLSFYILLNLQDPFSSPLLSIIQTFSMMLGDINYRESFLEPYLRNELAHPVLSFAQLVSFTIFVPIVLMNLLIGLAVGDIAEVQKHASLKRIAMQVELHTSLEKKLPLWFLRKVDQKSTIVYPNKPRSGGMLFHIFCFLFCTGEIRQEIPNADKSLEMEILKQKYRLKDLTFLLEKQHELIKLIIQKMEIISETEDDDSHCSFQDRFKKEQMEQRNSRANTVLRAVKAKTHHLEP
For the molecule B2, the “CaM binding at basal Ca2+ concentration” value with CaM (Calmodulin-agarose) (basal Ca2+, n=3 independent experiments) was “completely ablated CaM binding”. In addition, the “TRPA1 biotinylation with TurboID-CaM C-lobe” value with TurboID-CaM C-lobe is “loss in biotinylation”. Also, the “Faster desensitization rate with 10 mM than with 1.8 mM extracellular Ca2+” value in assay [1] (250 µM AITC, 125 µM niflumic acid, n=10 or 11) is “approximately 3 fold”. The “Potentiation by extracellular Ca2+” value in assay [1] (250 µM AITC, 1.8 mM Ca2+, comparable peak current amplitudes) is “rapid potentiation”. For the same molecule, in assay [1] (250 µM AITC, 10 mM extracellular Ca2+, 125 µM niflumic acid), the “Slower desensitization than WT hTRPA1 with 1.8 mM Ca2+” value is given as “approximately 4 fold”. The “Desensitization profile with buffered intracellular Ca2+” value in assay [1] (500 µM EGTA-AM 20 min pre-incubation) is “delayed desensitization profile compared to WT hTRPA1 channels and a faster desensitization profile than W1103A hTRPA1 channels without intracellular Ca^2+ buffering”. Further, in assay [1] (500 µM EGTA-AM, n=8), the “Potentiation kinetics versus WT hTRPA1, buffered intracellular Ca2+” value is given as “did not exhibit a significant change to potentiation kinetics”. Moreover, the “Residual activity after extracellular Ca2+ (of initial activity)” value in assay [1] (5 minutes after 1.8 mM extracellular Ca2+, n=10 or 12 oocytes) is 10–20%. The “Increase in translocated charge versus WT hTRPA1” value was determined as 10 fold in assay [1] (+80 mV) and 20 fold in assay [1] (−80 mV). Moreover, the “Slowing of desensitization versus WT hTRPA1, intracellular Ca2+ chelated” value is on record as 10.5 fold in assay [1] (+80 mV, 1.8 mM Ca2+, n=8) and 10.7 fold in assay [1] (−80 mV, 1.8 mM Ca2+, n=8). For the same molecule, the “Slowing of potentiation versus WT hTRPA1” value in assay [1] (+80 mV, 1.8 mM Ca2+) was ~ 1.8 fold; in assay [1] (−80 mV, 1.8 mM Ca2+), ~ 3 fold. Also, the “Slowing of desensitization versus WT hTRPA1” value was found to be 20 fold in assay [1] (+80 mV, 1.8 mM Ca2+, n=10 or 12 oocytes) and 15 fold in assay [1] (−80 mV, 1.8 mM Ca2+, n=10 or 12 oocytes). In addition, the “AITC sensitivity versus WT hTRPA1” value in assay [2] (Ca2+-free) is given as “slightly reduced AITC sensitivities”. Also, in assay [2] (absence of Ca2+, activation and closing at +80 mV, n=8), the “Gating kinetics and peak current amplitudes” value is given as “not significantly different from WT hTRPA1”.

The values are drawn from publication PMC11661184 (bioRxiv, 2024).
